ChEMBL document CHEMBL1122774, “Tri- and tetrapeptide analogues of kinins as potential renal vasodilators” (J Med Chem, 1984)
Square brackets hold non-standard residues; d marks the D form. Peptide text beside a SMILES is read from it. * marks the point of attachment. ξ: configuration not given here. Hydrocinnamoyl = O=C(CCc1ccccc1)*; ξαMeF = CC(N)(Cc1ccccc1)C(=O)O; PhAc = O=C(Cc1ccccc1)*; Bz = O=C(c1ccccc1)*

Assays:
Canis familiaris [1] = experiment: Renal vasodilator activity in anesthetized dogs and percent change in heart rate (HR) was determined at 3 ug/kg min; format: functional, Canis lupus familiaris
How it was run: (§1)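 Primary screen in anesthetized dogs (7-17 kg). Drug infused separately at 3, 30 and 300 µg/(kg min), each infusion lasting 5 min, at about 15-min intervals. Read-outs are renal blood flow, mean arterial blood pressure, heart rate, and RVR (MABP / mean RBF), as percent change. Significance thresholds are defined per number of dogs; n = 1-3 dogs.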

Canis familiaris [2] = experiment: Renal vasodilator activity in anesthetized dogs and percent change in heart rate (HR) was determined at 30 ug/kg min; format: functional, Canis lupus familiaris; how it was run: as §1
Canis familiaris [3] = experiment: Renal vasodilator activity in anesthetized dogs and percent change in heart rate (HR) was determined at 300 ug/kg min; format: functional, Canis lupus familiaris; how it was run: as §1
Canis familiaris [4] = experiment: Renal vasodilator activity in anesthetized dogs and percent change in mean arterial blood pressure (MABP) was determined at 3 ug/kg min; format: functional, Canis lupus familiaris; how it was run: as §1
Canis familiaris [5] = experiment: Renal vasodilator activity in anesthetized dogs and percent change in mean arterial blood pressure (MABP) was determined at 30 ug/kg min; format: functional, Canis lupus familiaris; how it was run: as §1
Canis familiaris [6] = experiment: Renal vasodilator activity in anesthetized dogs and percent change in mean arterial blood pressure (MABP) was determined at 300 ug/kg min; format: functional, Canis lupus familiaris; how it was run: as §1
Canis familiaris [7] = experiment: Renal vasodilator activity in anesthetized dogs and percent change in renal blood flow (RBF) was determined at 3 ug/kg min; format: functional, Canis lupus familiaris, Kidney; how it was run: as §1
Canis familiaris [8] = experiment: Renal vasodilator activity in anesthetized dogs and percent change in renal blood flow (RBF) was determined at 30 ug/kg min; format: functional, Canis lupus familiaris, Kidney; how it was run: as §1
Canis familiaris [9] = experiment: Renal vasodilator activity in anesthetized dogs and percent change in renal blood flow (RBF) was determined at 300 ug/kg min; format: functional, Canis lupus familiaris, Kidney; how it was run: as §1
Canis familiaris [10] = experiment: Renal vasodilator activity in anesthetized dogs and percent change in renal vascular resistance (RVR) was determined at 3 ug/kg min; format: functional, Canis lupus familiaris; how it was run: as §1
Canis familiaris [11] = experiment: Renal vasodilator activity in anesthetized dogs and percent change in renal vascular resistance (RVR) was determined at 300 ug/kg min; format: functional, Canis lupus familiaris; how it was run: as §1
Canis familiaris [12] = experiment: Renal vasodilator activity in anesthetized dogs and percent change in renal vascular resistance (RVR) was determined at 30 ug/kg min; format: functional, Canis lupus familiaris; how it was run: as §1
Canis familiaris [13] = experiment: In vivo percent change in renal blood flow at 30 ug/Kg/min.; format: functional, Canis lupus familiaris, Kidney; how it was run: as §1
Canis familiaris [14] = experiment: Renal vasodilator activity in anesthetized dogs and percent change in renal vascular resistance (RVR) was determined at 30 ug/Kg/min; format: functional, Canis lupus familiaris; how it was run: as §1
Canis familiaris [15] = experiment: In vivo percent change in canine heart rate at 3 ug/Kg/min.; format: functional, Canis lupus familiaris; how it was run: as §1
Canis familiaris [16] = experiment: In vivo percent change in canine heart rate at 30 ug/Kg/min.; format: functional, Canis lupus familiaris; how it was run: as §1
Canis familiaris [17] = experiment: In vivo percent change in canine heart rate at 300 ug/Kg/min.; format: functional, Canis lupus familiaris; how it was run: as §1
Canis familiaris [18] = experiment: In vivo percent change in canine mean arterial blood pressure (MABP) at 3 ug/Kg/min.; format: functional, Canis lupus familiaris; how it was run: as §1
Canis familiaris [19] = experiment: In vivo percent change in canine mean arterial blood pressure (MABP) at 30 ug/Kg/min.; format: functional, Canis lupus familiaris; how it was run: as §1
Canis familiaris [20] = experiment: In vivo percent change in canine mean arterial blood pressure (MABP) at 300 ug/Kg/min.; format: functional, Canis lupus familiaris; how it was run: as §1
Canis familiaris [21] = experiment: In vivo percent change in canine renal blood flow (RBF) at 3 ug/Kg/min.; format: functional, Canis lupus familiaris, Kidney; how it was run: as §1
Canis familiaris [22] = experiment: In vivo percent change in canine renal blood flow (RBF) at 300 ug/Kg/min.; format: functional, Canis lupus familiaris, Kidney; how it was run: as §1
Canis familiaris [23] = experiment: In vivo percent change in canine renal vascular resistance (RVR) at 3 ug/Kg/min.; format: functional, Canis lupus familiaris; how it was run: as §1
Canis familiaris [24] = experiment: In vivo percent change in canine renal vascular resistance (RVR) at 300 ug/Kg/min.; format: functional, Canis lupus familiaris; how it was run: as §1

SMILES	Change (Canis familiaris [1]) [%]	Change (Canis familiaris [2]) [%]	Change (Canis familiaris [3]) [%]	Change (Canis familiaris [4]) [%]	Change (Canis familiaris [5]) [%]	Change (Canis familiaris [6]) [%]	Change (Canis familiaris [7]) [%]	Change (Canis familiaris [8]) [%]	Change (Canis familiaris [9]) [%]	Change (Canis familiaris [10]) [%]	Change (Canis familiaris [11]) [%]	Change (Canis familiaris [12]) [%]	also measured
CC(Cc1ccccc1)(NC(=O)[C@@H]1CCCN1)C(=O)N1CCC[C@H]1C(=O)O (stereo partly specified) (H-Pro-[ξαMeF]-Pro-OH)	0	0	0	1	0	-3	0	0	8	1	-10	0	–
COc1ccc(CC(C)(NC(=O)[C@@H]2CCCN2C(=O)CCCc2ccc(O)cc2)C(=O)NCCCN)cc1OC.Cl (stereo partly specified)	–	–	–	–	–	–	–	–	–	–	–	–	Change (Canis familiaris [13]): 16.5%; Change (Canis familiaris [14]): -15.5%; Change (Canis familiaris [15]): 0.5%; Change (Canis familiaris [16]): -1%; Change (Canis familiaris [17]): 1.5%; Change (Canis familiaris [18]): 1.5%; Change (Canis familiaris [19]): -2%; Change (Canis familiaris [20]): -1.5%; Change (Canis familiaris [21]): 13.5%; Change (Canis familiaris [22]): 10.5%; Change (Canis familiaris [23]): -11%; Change (Canis familiaris [24]): -10%
CC(Cc1ccccc1)(NC(=O)[C@@H]1CCCN1C(=O)CCCCc1ccccc1)C(=O)N[C@@H](CCCN=C(N)N)C(=O)O (stereo partly specified)	-1	-1	6	1	3	1	4	1	3	-2	-2	1	–
N=C(N)NCCC[C@H](NC(=O)[C@H](Cc1ccccc1)NC(=O)[C@@H]1CCCN1C(=O)c1ccccc1)C(=O)O (Bz-Pro-Phe-Arg-OH)	0	0	0	4	1	0	3	0	-10	2	11	0	–
CC(Cc1ccccc1)(NC(=O)[C@@H]1CCCN1C(=O)CCc1ccccc1)C(=O)N[C@@H](CCCN=C(N)N)C(=O)O (stereo partly specified) (Hydrocinnamoyl-Pro-[ξαMeF]-Arg-OH)	8	1	-1	-2	-3	1	5	2	1	-7	0	-5	–
CC(Cc1ccccc1)(NC(=O)[C@@H]1CCCN1)C(=O)N[C@@H](CCCN=C(N)N)C(=O)O (stereo partly specified) (H-Pro-[ξαMeF]-Arg-OH)	-0.7	0	0	1	-0.3	-0.7	1.3	9.3	7.3	0.3	-5.3	-7.3	–
CC(Cc1ccccc1)(NC(=O)[C@@H]1CCCN1C(=O)CCCc1ccc(O)cc1)C(=O)N[C@@H](CCCN=C(N)N)C(=O)O (stereo partly specified)	0	0	0	-4	2	0	8	12	11	-12	-11	-9	–
N=C(N)NCCC[C@H](NC(=O)[C@H](Cc1ccccc1)NC(=O)[C@@H]1CCCN1C(=O)CCCc1ccccc1)C(=O)O	2	1.7	-1.7	1	0.3	-0.7	5.3	4	-1.7	-5.7	1	-3.7	–
N=C(N)NCCC[C@H](NC(=O)[C@@H](Cc1ccccc1)NC(=O)[C@@H]1CCCN1C(=O)CCCc1ccccc1)C(=O)O	-3	0	-2	0	1	0	3	2	4	-3	-4	-1	–
N=C(N)NCCC[C@H](NC(=O)[C@H](Cc1ccccc1)NC(=O)[C@@H]1CCCN1)C(=O)O (H-Pro-Phe-Arg-OH)	-6	3	6	-1	1	-4	4	3	-3	-5	0	-2	–
CC(Cc1ccccc1)(NC(=O)[C@@H]1CCCN1C(=O)CCCc1ccccc1)C(=O)N[C@@H](CCCN=C(N)N)C(=O)O (stereo partly specified)	-3.6	0	-1	3	2.8	1	0	4.6	1	3	0	-1.8	–
Cl.NCCCNC(=O)[C@@H]1Cc2ccccc2CN1C(=O)CCCc1ccc(O)cc1	1	-2	-1	-2	-1	-2	3	6	5	-6	-6	-6	–
CC(Cc1ccccc1)(NC(=O)[C@@H]1CCCN1C(=O)Cc1ccccc1)C(=O)N[C@@H](CCCN=C(N)N)C(=O)O (stereo partly specified) (PhAc-Pro-[ξαMeF]-Arg-OH)	9	-2	0	0	0	5	4	0	-2	-4	7	0	–
